Article PMC6405215 (Cell chemical biology, 2018)

Columns and labels:
human macrophages [1] = test: Macrophage phagocytosis of serum-treated zymosan; assay type: cell-based; conditions: human MΦ; for phagocytosis of STZ, dose response: 0.1pM-10 nM, 15 min preincubation; for increase of phagocytosis of STZ above vehicle: 10 pM
Outline: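 GM-CSF-differentiated human macrophages were plated at 50,000 cells/well in PBS++ and used 24 h later. Compounds (0.1 pM–10 nM) were added for 15 min at 37 °C, pH 7.45. FITC-labelled serum-treated zymosan was then added at 10:1 for 40 min at 37 °C. Extracellular signal was quenched with trypan blue and fluorescence read at Ex 493/Em 535 nm. Results are % above vehicle, triplicates from 3–4 donors, with curve fitting.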

DRV1/GPR32 [2] = biological target: T1, DRV1/GPR32 (Homo sapiens, UniProt O75388); test: GPR32 cAMP HTRF signaling assay; assay type: cell-based; conditions: for effect on forskolin-stimulated cAMP: forskolin 8 μM
T1 sequence (O75388 whole entry): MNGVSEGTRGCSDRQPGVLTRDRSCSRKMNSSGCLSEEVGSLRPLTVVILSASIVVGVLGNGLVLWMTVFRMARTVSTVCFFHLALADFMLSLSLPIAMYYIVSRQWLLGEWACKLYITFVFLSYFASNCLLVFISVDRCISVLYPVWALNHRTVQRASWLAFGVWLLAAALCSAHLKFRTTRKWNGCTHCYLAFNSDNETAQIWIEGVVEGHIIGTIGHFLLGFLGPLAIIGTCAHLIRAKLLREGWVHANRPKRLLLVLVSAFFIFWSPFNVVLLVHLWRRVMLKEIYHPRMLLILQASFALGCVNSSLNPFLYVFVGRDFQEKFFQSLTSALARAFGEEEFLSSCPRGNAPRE
Outline: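 CHO-K1 PathHunter GPR32 cells were seeded at 1,800 cells/well for 20 h, then stimulated with forskolin (8 μM final) plus Ro 20-1724 (100 μM final). Compounds were added as 1:3 dilutions (57 μM–1 nM final) for 30 min at 37 °C. cAMP was read by HTRF as the 665/615 nm ratio ×10,000. Forskolin alone set 0%; DMSO (0.57%) set −100%. Two experiments in triplicate.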

human macrophages [3] = test: CD163; assay type: cell-based; conditions: 10 nM, 24h; significant only for RvD1
[4] = test system: DRV1-transfected macrophages; test: Real-time phagocytosis of live E. coli, macrophages overexpressing DRV1/GPR32; assay type: cell-based, human; conditions: 10 nM
Outline: (§1)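 Macrophages were transfected with a human GPR32 expression vector or a mock vector (5 μg) using Jet-PEI. Cells were re-plated on chamber slides 48 h later and imaged 24 h after that in a stage-top incubator. Compound (10 nM) was given for 15 min at 37 °C, then BacLight Green-labelled E. coli at 50:1. Fluorescence was imaged every 10 min for 60 min, 4 fields/well at 40X. Results are % above vehicle from 3 donors.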

recombinant human DRV1 = recombinant human DRV1 (Homo sapiens, UniProt O75388); test: Electrical cell substrate impedance sensing; assay type: cell-based; conditions: for direction of impedance change: CHO cells expressing DRV1, concentration not stated
recombinant human DRV1, sequence (O75388 whole entry): as above
Outline: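 GPR32- or mock-transfected CHO cells were seeded at 0.1×10^6 per well of an 8-well ECIS electrode array. Test compounds were added in serum-free medium at 100 nM–10 μM. Impedance across the monolayer was recorded every 4 s for 10 min at 37 °C. Tracings are representative of 3 independent experiments.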

DRV1/GPR32 [5] = biological target: T1, DRV1/GPR32; test: GPR32 PathHunter β-Arrestin Assay; assay type: cell-based
Outline: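 CHO-K1 PathHunter GPR32 cells were grown with geneticin 800 μg/mL and hygromycin B 300 μg/mL, then seeded at 2,500 cells/well in 1536-well plates overnight. Compounds in DMSO were tested at 11 points (1:3, 57 μM–1 nM) for 90 min at 37 °C, then detection reagent was added for 1 h and luminescence read. DMSO (0.57%) set 0%; a 2-fold signal increase set 100%. Two experiments in triplicate.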

[6] = test system: mock-transfected macrophages; test: Real-time phagocytosis of live E. coli, mock-transfected macrophages; assay type: cell-based, human; conditions: 10 nM
Outline: as §1

CHO-WT cells = test: ECIS in wild-type CHO cells; assay type: cell-based, Chinese hamster; conditions: 1μM
[7] = hGPR32/DRV1-transfected, 10 min

| SMILES | EC50 (DRV1/GPR32 [2]) [nM] | direction of impedance change (recombinant human DRV1) | EC50 (DRV1/GPR32 [5]) [nM] | impedance change (recombinant human DRV1; CHO-hDRV1, 100 nM) | phagocytosis of STZ (human macrophages [1]; 0.1–10 nM) | effect on forskolin-stimulated cAMP (DRV1/GPR32 [2]) | increase of CD163 levels compared to vehicle (human macrophages [3]) [%] | increase of phagocytosis of E. coli above vehicle control [4, 7] [%] | impedance change (recombinant human DRV1; CHO-DRV1, 100 nM-10 μM) | phagocytosis of STZ, dose response (human macrophages [1]) | increase of phagocytosis of STZ above vehicle (human macrophages [1]) | increase of phagocytosis of E. coli above vehicle control ([6]; 10 min) | increase of phagocytosis of E. coli above vehicle control ([4]; DRV1-transfected, 20–30 min) [%] | increase of phagocytosis of E. coli above vehicle control ([6]; 20–30 min) | impedance change (CHO-WT cells) | impedance change (recombinant human DRV1; CHO-DRV1 cells, 1μM) | β-arrestin signal increase above basal cell activity (DRV1/GPR32 [5]; GPR32 β-arrestin cells, 11 concentrations 57 μM to 1 nM) | β-arrestin activity (DRV1/GPR32 [5]; dose response) |
| --- | --- | --- | --- | --- | --- | --- | --- | --- | --- | --- | --- | --- | --- | --- | --- | --- | --- | --- |
| NCCc1c[nH]c2ccc(O)cc12 [5-HT] | – | – | – | – | did not significantly increase phagocytosis | – | – | – | – | – | – | – | – | – | – | – | – | – |
| Cc1c(-c2cccc(NC(=O)c3ccc(F)c(F)c3)c2)nc2ncccn12 [C2A, 3,4-difluoro-N-[3-(3-methylimidazo[1,2-a]pyrimidin-2-yl)phenyl]benzamide] | 50 | increased impedance | 370 | – | – | dose-dependently reduced forskolin-stimulated cAMP release | 13.3 | > 40 | dose-dependently elicited rapid changes in impedance | enhanced phagocytosis in a dose-dependent manner | 35–40% | – | – | – | – | – | – | – |
| COc1ccccc1N1CCN(CCN(C(=O)c2ccc(F)cc2)c2ccccn2)CC1 [pMPPF, 4-Fluoro-N-{2-[4-(2-methoxyphenyl)-1-piperazinyl]ethyl}-N-(2-pyridinyl)benzamide, reference compound] | – | increased impedance | 1160 | – | – | dose-dependently reduced forskolin-stimulated cAMP release | 13.7 | – | – | enhanced phagocytosis in a dose-dependent manner | ~ 60% | – | > 50 | – | did not give significant impedance changes | increased | ~ 30% | – |
| COc1ccccc1N1CCN(CCN(C(=O)c2ccc(I)cc2)c2ccccn2)CC1 [pMPPI, 4-iodo-N-{2-[4-(2-methoxyphenyl)-1-piperazinyl]ethyl}-N-(2-pyridinyl)benzamide, reference compound] | 2500 | reduced impedance | – | – | – | increased forskolin-stimulated cAMP release | 20.0 | – | – | enhanced phagocytosis in a dose-dependent manner | significantly less potent than pMPPF | – | – | – | did not give significant impedance changes | reduced impedance | – | not β-arrestin activities |

Second part, led by results:

| EC50 (DRV1/GPR32 [2]) [nM] | direction of impedance change (recombinant human DRV1) | EC50 (DRV1/GPR32 [5]) [nM] | impedance change (recombinant human DRV1; CHO-hDRV1, 100 nM) | SMILES | phagocytosis of STZ (human macrophages [1]; 0.1–10 nM) | effect on forskolin-stimulated cAMP (DRV1/GPR32 [2]) | increase of CD163 levels compared to vehicle (human macrophages [3]) [%] | increase of phagocytosis of E. coli above vehicle control [4, 7] [%] | impedance change (recombinant human DRV1; CHO-DRV1, 100 nM-10 μM) | phagocytosis of STZ, dose response (human macrophages [1]) | increase of phagocytosis of STZ above vehicle (human macrophages [1]) | increase of phagocytosis of E. coli above vehicle control ([6]; 10 min) | increase of phagocytosis of E. coli above vehicle control ([4]; DRV1-transfected, 20–30 min) [%] | increase of phagocytosis of E. coli above vehicle control ([6]; 20–30 min) | impedance change (CHO-WT cells) | impedance change (recombinant human DRV1; CHO-DRV1 cells, 1μM) | β-arrestin signal increase above basal cell activity (DRV1/GPR32 [5]; GPR32 β-arrestin cells, 11 concentrations 57 μM to 1 nM) | β-arrestin activity (DRV1/GPR32 [5]; dose response) |
| --- | --- | --- | --- | --- | --- | --- | --- | --- | --- | --- | --- | --- | --- | --- | --- | --- | --- | --- |
| 380 | increased impedance | 930 | – | COc1cccc(C(=O)Nc2nnc(S(=O)(=O)N3CCOCC3)s2)c1 [C1A, 3-methoxy-N-(5-morpholin-4-ylsulfonyl-1,3,4-thiadiazol-2-yl)benzamide] | – | dose-dependently reduced forskolin-stimulated cAMP release | 4.7 | > 70 | dose-dependently elicited rapid changes in impedance | enhanced phagocytosis in a dose-dependent manner | 35–40% | ~ 15% | – | – | – | – | – | – |
| 320 | increased impedance | 3790 | – | O=C(Nc1nnc(S(=O)(=O)N2CCOCC2)s1)c1cccc(Br)c1 [C1B, 3-bromo-N-(5-morpholin-4-ylsulfonyl-1,3,4-thiadiazol-2-yl)benzamide] | – | dose-dependently reduced forskolin-stimulated cAMP release | – | – | dose-dependently elicited rapid changes in impedance | – | – | – | – | – | – | – | – | – |
| 190 | increased impedance | 1170 | – | COc1cccc(C(=O)Nc2cccc(-c3nc4ncccn4c3C)c2)c1 [C2B, 3-methoxy-N-[3-(3-methylimidazo[1,2-a]pyrimidin-2-yl)phenyl]benzamide] | – | dose-dependently reduced forskolin-stimulated cAMP release | – | – | dose-dependently elicited rapid changes in impedance | – | – | – | – | – | – | – | – | – |
| – | reduced impedance | – | time-dependently reduced impedance | CC/C=C\C[C@H](O)/C=C/C=C\C=C\C=C\[C@@H](O)[C@@H](O)C/C=C\CCC(=O)O [RvD1, 7S,8R,17S-trihydroxy-4Z,9E,11E,13Z,15E,19Z-docosahexaenoic acid, reference compound] | – | – | 25.7 | – | – | dose-dependently increased phagocytosis | ~ 60% | – | > 100 | 30–40% | – | – | – | – |
